Assay results published in ChEMBL document CHEMBL1147691, “Quinol fatty alcohols as promoters of axonal growth” (Bioorg Med Chem Lett, 2006).

Key:
[1] = tested on: Cortical neurone; test: Growth promoting activity in axon relative to control; format: functional, Mus musculus; design: concentration or dose not given beside the values
How it was run: (§1)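 Cortical neurons from E15 mouse embryos, trypsin-dissociated, grown 24 h on poly-L-lysine coverslips (37 °C, 5% CO2). On day 2, compound added for 24 h under the same conditions. On day 3, cells fixed and immunostained with anti-phosphoneurofilament (SMi312) and an Alexa488 secondary. Axonal growth given as % variation from control conditions; means ± SEM.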

[2] = tested on: Radical scavenging activity; test: Hydroxyl radical scavenging activity by ABTS assay; format: functional
How it was run: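 Competition assay for hydroxyl-radical scavenging in ethanolic medium: hydroxyl radicals oxidise ABTS to the stable ABTS•+ radical cation, read by absorbance at 405 nm. IC50 is the concentration giving a 50% decrease in ABTS•+, reported as the mean of three experiments.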

[3] = tested on: Cortical neurone; test: Growth promoting activity in axon at 100 nM in presence of 100 ng/ml Sema3A of glial scar; format: functional, Mus musculus; how it was run: as §1
[4] = tested on: Cortical neurone; test: Growth promoting activity in axon at 100 nM in presence of 10 ug/ml myelin protein of glial scar; format: functional, Mus musculus; how it was run: as §1
[5] = tested on: Cortical neurone; test: Growth promoting activity in axon at 100 nM; format: functional, Mus musculus; how it was run: as §1
[6] = tested on: Cortical neurone; test: Growth promoting activity in axon at 100 nM in presence of 1 ug/ml myelin protein of glial scar; format: functional, Mus musculus; how it was run: as §1
[7] = tested on: Cortical neurone; test: Growth promoting activity in axon at 1 nM in presence of 10 ug/ml myelin protein of glial scar; format: functional, Mus musculus; how it was run: as §1
[8] = tested on: Cortical neurone; test: Growth promoting activity in axon at 1 nM in presence of 100 ng/ml Sema3A of glial scar; format: functional, Mus musculus; how it was run: as §1
[9] = tested on: Cortical neurone; test: Growth promoting activity in axon at 1 nM in presence of 1 ug/ml myelin protein of glial scar; format: functional, Mus musculus; how it was run: as §1
[10] = tested on: Cortical neurone; test: Growth promoting activity in axon at 1 nM; format: functional, Mus musculus; how it was run: as §1

SMILES | Activity [1] [%] | IC50 [2] [µM] | other results
COc1cc(CCCCCCCCCCCCCCCO)c(OC)c(OC)c1OC | 158 | – | –
Cc1c(C)c2c(c(C)c1O)CCC(C)(C(=O)O)O2 (stereo unspecified) [TROLOX] | – | 600 | –
COc1ccc(OC)c(CCCCCCCCCCCCCCCCCCO)c1 | 109 | > 10000 | –
CC1=C(CCCCCCCCCCCCCCCO)C(C)(C)CCC1=O | 150 | > 10000 | Activity [3]: 10.2%; Activity [4]: 5%; Activity [5]: 80%; Activity [6]: 28.8%
COc1cc(OC)c(OC)cc1CCCCCCCCCCCCCCCCCCO | 106 | 720 | –
COc1cc(CCCCCCCCCCCCCCO)c(OC)c(OC)c1OC | 108 | – | –
COc1cc(OC)c(OC)cc1CCCCCCCCCCCCCCCO | 152 | 720 | –
COc1cc(OC)c(OC)cc1CCCCCCCCCCCCCCCCO | 135 | 720 | –
COc1cc(CCCCCCCCCCCCCCCCO)c(OC)c(OC)c1OC | 127 | – | –
COc1cc(OC)c(OC)cc1CCCCCCCCCCCCCCO | 109 | 720 | –
COc1cc(CCCCCCCCCCCCO)c(OC)c(OC)c1OC | 100 | – | –
COc1ccc(OC)c(CCCCCCCCCCCCO)c1 | 109 | > 10000 | –
COc1cc(OC)c(OC)cc1CCCCCCCCCCCCO | 108 | 720 | –
COc1cc(CCCCCCCCCCCCCCCCCCO)c(OC)c(OC)c1OC | 103 | – | –
COc1ccc(OC)c(CCCCCCCCCCCCCCO)c1 | 110 | > 10000 | –
COc1ccc(OC)c(CCCCCCCCCCCCCCCCO)c1 | 120 | > 10000 | –
COc1ccc(OC)c(CCCCCCCCCCCCCCCO)c1 | 181 | > 10000 | Activity [7]: -5.3%; Activity [8]: 12.4%; Activity [9]: 18.4%; Activity [10]: 81%
